# Measurements from different studies.
# Protocols differ between the studies behind these lines.
# Target: Uncharacterized serine/threonine-protein kinase SBK3 (SBK3, Homo sapiens, UniProt P0C264)
# Residues used in one study (P0C264 1-359): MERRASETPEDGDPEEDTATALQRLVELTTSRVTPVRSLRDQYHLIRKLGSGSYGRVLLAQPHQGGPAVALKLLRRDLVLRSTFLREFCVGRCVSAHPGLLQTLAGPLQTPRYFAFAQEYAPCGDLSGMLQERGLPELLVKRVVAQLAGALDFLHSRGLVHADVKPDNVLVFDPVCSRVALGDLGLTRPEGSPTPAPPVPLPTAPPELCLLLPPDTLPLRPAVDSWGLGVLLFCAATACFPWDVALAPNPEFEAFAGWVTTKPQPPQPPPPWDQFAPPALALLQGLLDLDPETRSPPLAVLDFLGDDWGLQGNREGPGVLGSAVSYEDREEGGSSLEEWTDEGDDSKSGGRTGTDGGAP
SMILES,effect on,method,tested at,remaining binding [%]
CN(C)C(=O)Cn1cc(-c2nc([C@@](C)(c3ccc(-c4cnc(N)nc4)cc3)C3CC3)no2)cn1,cell-free assay,competition with immobilised ligand,1 µM,71
F[C@@H]1CCN(c2nccc(-c3cnn4ncccc34)n2)C1,binding,,1 µM,100
COc1cnc(Nc2cccc(S(N)(=O)=O)c2)nc1N1CCN(c2ccccc2)CC1,binding,competition with immobilised ligand,1 µM,100
O=C(N[C@H]1CCCCC/C=C\C2C[C@@]2(C(=O)O)NC(=O)[C@@H]2C[C@@H](Oc3ccncc3)CN2C1=O)OC1CCCC1 (some centres unmarked),binding,competition with immobilised ligand,1 µM,79
O=C(c1ccc(Nc2nccc(-c3cc4ccccc4s3)n2)cc1)N1CCC(N2CCCC2)CC1,binding,competition with immobilised ligand,1 µM,88
CNC(=O)[C@@H]1CC[C@@H](n2c(-c3ccc4cnccc4c3)nc3ccc(C(=O)NCc4cccc(C(N)=O)c4)cc32)C1,binding,competition with immobilised ligand,1 µM,87
O=C(NCC1CCOCC1)c1n[nH]cc1NC(=O)c1c(F)cccc1F,binding,competition with immobilised ligand,1 µM,68
O=C(c1ccc(Nc2ncc(Cl)c(-c3cc4ccccc4s3)n2)cc1)N1CCC(N2CCCC2)CC1,binding,competition with immobilised ligand,1 µM,86
CC(=O)C1=C(C)N(c2cccc(C(F)(F)F)c2)C(=O)N[C@@H]1c1ccc(C#N)nc1,cell-free assay,competition with immobilised ligand,1 µM,100
Cc1cnc(Nc2ccc(C(=O)N3CCC(N4CCCC4)CC3)cc2)nc1-c1cc2ccccc2s1,binding,competition with immobilised ligand,1 µM,46
Cn1nc(C(=O)NCc2ccc(C(=O)O)cc2)cc1-c1ccc2[nH]ccc2c1,cell-free assay,competition with immobilised ligand,0.1 µM,79
CN(C)c1nccc(-c2cnn3ncccc23)n1,binding,,1 µM,100
c1cncc(-c2cccc(Nc3nccc(NC4CCCCC4)n3)c2)c1,binding,competition with immobilised ligand,10 µM,33
c1cnn2ncc(-c3ccnc(N4CCC45COC5)n3)c2c1,binding,,1 µM,71
Cc1nc(Cc2cccc(C(F)(F)F)c2)sc1-c1ccc(C(N)=O)nc1,cell-free assay,competition with immobilised ligand,1 µM,100
C[C@@H](c1ccc(-n2cnc3c(N)ncnc32)cc1)N1CCc2nn(C)c(Cc3ccccc3)c2C1=O,binding,competition with immobilised ligand,0.1 µM,99
N[C@H]1CCN(c2nccc(-c3cnn4ncccc34)n2)C1,binding,,1 µM,100
O=C(Nc1ccc(Oc2ccc(F)cc2)cc1)N1CCc2ncccc2[C@H]1c1ccc(F)cc1,cell-free assay,competition with immobilised ligand,1 µM,70
COc1ncc2cc3ccccc3nc2c1C#N,cell-free assay,competition with immobilised ligand,5 µM,100
CN(CCCC(F)(F)F)c1nccc(-c2cnn3ncccc23)n1,binding,,1 µM,42
